Results reported in ChEMBL document CHEMBL1138987, “Development of cyclic gamma-MSH analogues with selective hMC3R agonist and hMC3R/hMC5R antagonist activities” (J Med Chem, 2006).

Columns and labels:
[1] = target: T1, Melanocyte-stimulating hormone receptor (Homo sapiens, UniProt Q01726); experiment: Inhibitory activity against hMC1R transfected in HEK293 cells; assay type: cell-based
Summary of the method: (§1)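 Competition binding on whole HEK293 cells stably expressing the human receptor, seeded 48 h prior. Binding buffer was MEM, 25 mM HEPES pH 7.4, 0.2% BSA, 1,10-phenanthroline, leupeptin and bacitracin. Cells washed and lysed, then gamma counted. IC50 from nonlinear least-squares fit; mean of two experiments in triplicate.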
Target sequence in this assay (Q01726 whole entry): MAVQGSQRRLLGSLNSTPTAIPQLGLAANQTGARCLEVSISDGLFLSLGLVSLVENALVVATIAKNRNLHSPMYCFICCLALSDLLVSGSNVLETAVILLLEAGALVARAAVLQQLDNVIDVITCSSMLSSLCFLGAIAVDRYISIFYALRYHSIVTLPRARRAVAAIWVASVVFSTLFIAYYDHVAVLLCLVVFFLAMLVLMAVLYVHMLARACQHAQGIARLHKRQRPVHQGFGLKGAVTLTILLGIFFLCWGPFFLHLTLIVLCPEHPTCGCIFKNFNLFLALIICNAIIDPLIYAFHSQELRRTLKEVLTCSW

Melanocortin receptor 3 [2] = target: T2, Melanocortin receptor 3 (Homo sapiens, UniProt P41968); experiment: Inhibitory activity against hMC3R transfected in HEK293 cells; assay type: cell-based; summary of the method: as §1
T2 sequence (P41968 whole entry): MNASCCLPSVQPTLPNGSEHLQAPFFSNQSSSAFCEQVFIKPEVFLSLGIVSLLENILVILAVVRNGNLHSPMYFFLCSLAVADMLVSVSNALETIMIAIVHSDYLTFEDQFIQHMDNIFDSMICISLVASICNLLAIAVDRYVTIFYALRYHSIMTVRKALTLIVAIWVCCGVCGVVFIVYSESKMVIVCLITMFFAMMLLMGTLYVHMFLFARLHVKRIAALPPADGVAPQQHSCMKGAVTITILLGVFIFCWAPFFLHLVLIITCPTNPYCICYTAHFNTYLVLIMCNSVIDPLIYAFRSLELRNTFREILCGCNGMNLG

Melanocortin receptor 4 [3] = target: T3, Melanocortin receptor 4 (Homo sapiens, UniProt P32245); experiment: Inhibitory activity against hMC4R transfected in HEK293 cells; assay type: cell-based; summary of the method: as §1
T3 sequence (P32245 whole entry): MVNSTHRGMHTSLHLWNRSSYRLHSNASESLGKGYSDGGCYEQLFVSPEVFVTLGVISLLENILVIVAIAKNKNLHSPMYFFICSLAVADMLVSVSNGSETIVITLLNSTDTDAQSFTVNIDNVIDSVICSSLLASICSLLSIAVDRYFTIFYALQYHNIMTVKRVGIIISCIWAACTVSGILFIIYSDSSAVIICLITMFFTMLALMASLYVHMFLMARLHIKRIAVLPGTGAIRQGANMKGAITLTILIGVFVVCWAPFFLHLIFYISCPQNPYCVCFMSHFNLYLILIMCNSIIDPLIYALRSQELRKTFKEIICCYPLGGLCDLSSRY

Melanocortin receptor 5 [4] = target: T4, Melanocortin receptor 5 (Homo sapiens, UniProt P33032); experiment: Inhibitory activity against hMC5R transfected in HEK293 cells; assay type: cell-based; summary of the method: as §1
T4 sequence (P33032 whole entry): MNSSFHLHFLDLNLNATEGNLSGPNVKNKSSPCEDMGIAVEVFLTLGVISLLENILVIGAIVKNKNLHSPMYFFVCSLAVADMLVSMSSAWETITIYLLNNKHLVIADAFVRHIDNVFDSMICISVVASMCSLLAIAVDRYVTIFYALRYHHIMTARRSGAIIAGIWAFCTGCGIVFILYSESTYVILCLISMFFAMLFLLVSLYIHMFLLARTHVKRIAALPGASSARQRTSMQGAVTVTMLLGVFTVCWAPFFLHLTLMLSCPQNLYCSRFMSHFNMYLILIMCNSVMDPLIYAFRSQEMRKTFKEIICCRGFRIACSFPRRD

[5] = target: T1, Melanocyte-stimulating hormone receptor; experiment: Activity against hMC1R transfected in HEK293 cells by intracellular cAMP accumulation; assay type: functional, cell-based
Summary of the method: (§2)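 HEK293 cells stably transfected with human receptor, grown to confluence in MEM with 10% FBS, seeded 48 h before assay. Cells preincubated 1 min at 37 °C in EBSS with IBMX (0.5 mM stock). Peptide added (10^-10 to 10^-5 M), 3 min at 37 °C. Stopped with ice-cold Tris/EDTA, boiled, cAMP measured by competitive binding kit. EC50 from nonlinear least-squares fit; mean of two experiments in triplicate.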

Melanocortin receptor 3 [6] = target: T2, Melanocortin receptor 3; experiment: Activity against hMC3R transfected in HEK293 cells by intracellular cAMP accumulation; assay type: functional, cell-based; summary of the method: as §2
Melanocortin receptor 4 [7] = target: T3, Melanocortin receptor 4; experiment: Activity against hMC4R transfected in HEK293 cells by intracellular cAMP accumulation; assay type: functional, cell-based; summary of the method: as §2
Melanocortin receptor 5 [8] = target: T4, Melanocortin receptor 5; experiment: Activity against hMC5R transfected in HEK293 cells by intracellular cAMP accumulation; assay type: functional, cell-based; summary of the method: as §2

Work on `CCCC[C@@H]1NC(=O)CC[C@@H](C(N)=O)NC(=O)[C@H](Cc2c[nH]c3ccccc23)NC(=O)[C@H](CCCN=C(N)N)NC(=O)[C@@H](Cc2ccccc2)NC(=O)[C@H](C(C)C)NC1=O` yielded an IC50 [1] of over 10000 nM, an IC50 (Melanocortin receptor 3 [2]) of 600 nM and an IC50 (Melanocortin receptor 4 [3]) of 2500 nM. It also gave an IC50 (Melanocortin receptor 5 [4]) of 110 nM, a %max [5] of 0% and an EC50 [5] of over 10000 nM. For the same molecule, the %max (Melanocortin receptor 3 [6]) was 108%, the EC50 (Melanocortin receptor 3 [6]) was 27 nM and the %max (Melanocortin receptor 4 [7]) was 25%. The EC50 (Melanocortin receptor 4 [7]) was 3000 nM, the %max (Melanocortin receptor 5 [8]) was 75% and the EC50 (Melanocortin receptor 5 [8]) was 180 nM.
